Assay: Toxicity liver stage against HepG2, at 10uM
Assay type: cell-based
Design: test concentration 10 uM, cell line HepG2-A16-CD81EGFP
Conditions: human, HepG2-A16-CD81EGFP cells; read-out: INHIBITION
Outline: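 Uninfected HepG2-A16-CD81EGFP cells, 3 × 10^3 per well, 1536-well, plated on prespotted compound at 10 μM final, parasite-free screening media added to match infected plates; puromycin 10 μM positive, DMSO 0.5% negative; run in parallel with 48 h PbLuc assay at 37 °C, 5% CO2; viability by CellTiter-Glo luminescence, normalized to controls.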

SMILES | cytotoxicity at 10 µM [%]
COc1ccc2c(c1)CN(CC1CC1)C(=O)CCN2CC(C)(C)O | -13.9
O=c1c(NCCc2ccc(O)cc2)c(NCc2ccccn2)c1=O | -2.72
O=C(c1ccoc1)N1CCC2(CC1)COC(COCc1ccccn1)C2 (stereo not drawn) | -138
Cc1cccc(C(=O)N2CCC3(CC2)CC(c2ccccc2)C(=O)N3)c1 (stereo not drawn) | 17.8
Cc1nc(CO[C@@H]2CN(Cc3ccc(F)cc3)[C@@H]3COC[C@@H]32)cs1 | 5.42
COC[C@@]12CCO[C@@H]1CCN(C(=O)CCc1ccccc1Cl)C2 | 7.69
CS(=O)(=O)NC[C@]12COC[C@H]1CN(C(=O)c1cnccn1)C2 | 6.3
CN(Cc1cn2c(n1)CN(C(=O)c1cccn1C)CC2)Cc1ccco1 | 2.75
CNC(=O)C1Cn2ccnc2C2(CCN(Cc3csc(C)n3)CC2)O1 (stereo not drawn) | -151
CC(C)=CCC/C(C)=C/CC(C)(C)CNCc1ccco1 | -23.7
COc1ccc2c(c1)C1(CCN(Cc3ccoc3)CC1)N(C)CC2 | -8.04
Cc1n[nH]c(C)c1S(=O)(=O)N(C)Cc1nn(C)c(Cl)c1Cl | 0.303
Cc1cccc2c1cnn2CCC(=O)NCc1csc(C2CC2)n1 | 4.22
O=C(c1ccnc(C2CCNCC2)c1)N1CCCC(CO)C1 (stereo not drawn) | 3.9
Cc1nccn1[C@@H]1CC[C@@H](NC(=O)Cn2c(C)nc3ccccc32)[C@H]1O | 2.41
Cc1nc(CC(=O)N2CCC(c3ccn4nccc4n3)CC2)cs1 | -0.956
COc1cc(CN2CCCC[C@]3(C)NC(=O)CC[C@H]23)ccc1F | -2.32
Cn1cnc(S(=O)(=O)N2CCCC2c2ccnc3nccn23)c1 (stereo not drawn) | 6.28
CC(C(=O)NC1CC1)n1nc(-c2cccs2)cc(N)c1=O (stereo not drawn) | 10.9
O=C1NC2(CCN(C(=O)CN3CCOCC3)CC2)Nc2ccc(Cl)cc21 | 0.961
CC(=O)N1CCC(C)(c2nc(C)no2)CC1 | -1.55
CC(C)N1CCC(c2nccnc2Nc2cnccn2)CC1 | 1.44
CCc1nnc(Nc2cc(C)nc(C3CCN(c4ccncn4)C3)n2)s1 (stereo not drawn) | 4.38

SMILES | cytotoxicity at 10 µM [%]
COCC1CCN(c2cc(C3CN(C)CCO3)nc(C)n2)CC1 (stereo not drawn) | 4.71
CCOc1cc(CNC(=O)NC2CC=CC2)ccc1OC(F)F | -42.4
CCN(CC)CCn1cc(NC(=O)Nc2ccccc2OC)cn1 | 12.7
CC(CNS(C)(=O)=O)Oc1cccc(Cl)c1 (stereo not drawn) | 4.6
O=C(NC1CCCN(Cc2c(F)cccc2F)C1)c1cnccn1 (stereo not drawn) | -1.62
CCC(NC(=O)CN(C)Cc1ccc(C)o1)c1ccc(C)cc1 (stereo not drawn) | 3.97
COC(=O)C(C)Sc1nnnn1C1CCOCC1 (stereo not drawn) | -10.5
COc1ccc(C(=O)NC2CC2)c(OC)c1 | -3.51
CNC(=O)C1Cc2ccccc2CN1CCC#N (stereo not drawn) | 6.35
CC(c1ccc(Cl)cc1)N1CCN(CCS(N)(=O)=O)CC1 (stereo not drawn) | -1.37
CSCC(C)(O)CNC(=O)c1ccc(F)cc1Cl (stereo not drawn) | -2.79
Cc1cc(CN2CCc3cncnc3C2)no1 | 5.84
COc1c(C2CCCN2C(=O)c2ccoc2C)c(C)nn1C (stereo not drawn) | 0.243
CN1CCN(C(=O)c2cnsn2)c2ccc(F)cc21 | 3.47
CCC(=O)N(CCN(C)C)Cc1ccc(F)c(F)c1 | -4.38
O=C(Nc1cn[nH]c1)N(CCO)C1CCc2ccccc21 (stereo not drawn) | -8.74
O=C(CCS(=O)(=O)C1CCCC1)NCCc1ccc2c(c1)OCCO2 | -1.29
O=C(c1ccncc1)N1CCN(c2ccc(F)cc2Cl)CC1 | -140
COc1ccc(CSCC(O)CO)c(Cl)c1 (stereo not drawn) | -142
Cc1ncsc1C(=O)N1CCN(Cc2ccccc2)CC1C (stereo not drawn) | -161
CN(CC(F)(F)F)C(=O)CN1CCC(c2cc3ccccc3[nH]2)CC1 | 4.93
CC(Cn1cncn1)NC(=O)NCc1csc(N(C)C)n1 (stereo not drawn) | 8.42
Fc1ccc(C(NCc2nnc(C3CC3)o2)C2CCC2)cc1 (stereo not drawn) | -48.1

SMILES | cytotoxicity at 10 µM [%]
Cc1ccc(N2CCCC(NC(=O)Nc3cnn(C)c3)C2=O)cc1 (stereo not drawn) | -44
O=C(NCCCN1CCN(c2ncccn2)CC1)NCC1CCOC1 (stereo not drawn) | -56.6
N#Cc1cc(F)c(NCCc2ccc(F)cc2)c(F)c1 | -60.3
CC(C)N(C)CC(=O)NC1CCc2nccn2C1 (stereo not drawn) | 17.8
Cc1ccc(S(=O)(=O)NC(=O)c2cccc3c2OCCO3)c(C)c1 | 3.25
CC(C)(O)CN1CCN(C(=O)c2cc3ccccc3c(=O)[nH]2)CC1 | 1.52
c1c(CN2CCOCC2)nc2n1CCN(CC1CC1)C2 | 2.73
COCCn1cc2c(n1)C(CNC(=O)c1cc(C)[nH]c1C)OCC2 (stereo not drawn) | 8.81
CCN(C(=O)c1nc2c(s1)CCCN2C)C(C)C | 4.37
COCC1CN(S(=O)(=O)c2ccccc2)Cc2ncnn2C1 (stereo not drawn) | -117
CN(C)CC(=O)N1Cc2nnn(C)c2C(COCC2CC2)C1 (stereo not drawn) | -99.4
Cc1cc(CN2CC[C@H]3C[C@H](C(=O)N(C)C)O[C@@H]3C2)no1 | -5.53
Cc1cc2nc(C(=O)NCc3cccnc3N(C)C)cc(C)n2n1 | -5.54
Cc1nc(NC(=O)N2CCCC(C(C)(C)O)C2)nn1C (stereo not drawn) | 13.5
COc1ccc(CCC2CCCN(CC(=O)O)C2)cc1 (stereo not drawn) | 3.38
CC(C)Oc1cc(N2CCC3(CC2)[C@H](O)C[C@@H]3O)nc(N)n1 | -0.335
CCNc1ncc(CN2C[C@H](C3CC3)[C@@H](N)C2)cn1 | -40
Cc1cc(C(F)(F)F)cc(N2CCN(Cc3ccccc3)CC(O)C2)n1 (stereo not drawn) | 0.165
CN1CCC(C(=O)NCCC2CN(c3cnn(C)c(=O)c3)CCO2)CC1 (stereo not drawn) | 5.75
Cc1cc(C)c2[nH]c(C(=O)NCCN3CCOC3=O)c(C)c2c1 | -0.2
Cc1ccc(C)c(CN2CCCn3nc(CNS(C)(=O)=O)cc3C2)c1 | -4.64
CN(C)CCN1CC(C(=O)NCc2cn3cccnc3n2)CC1=O (stereo not drawn) | -4.29
Cc1cc(C)n(-c2ccc(C(=O)NCC(CO)Cc3cccs3)cc2)n1 (stereo not drawn) | 6.64

SMILES | cytotoxicity at 10 µM [%]
O=C(CSCC1CC1)N1CCCN(Cc2ccc(F)cc2)CC1 | 3.54
CCCc1cc(NCc2cc(C)on2)n2nccc2n1 | -6.85
CCn1c(C)nnc1SCCNC(=O)c1cnc(C(C)(C)C)nc1O | -6.14
O=C(CC1COCCN1)NCCc1noc(-c2ccccc2)n1 (stereo not drawn) | 3.05
COc1ccccc1OC1CCN(C(=O)CCCN2CCOCC2)CC1 | -177
c1ccc(Cn2cc(CNc3ncnc4c3CCNCC4)cn2)cc1 | 1.99
CSc1ccc(-c2nc(CN3C[C@@H](C)NC[C@@H]3C)c(C)o2)cc1 | -3.06
CCNC(=O)[C@@H]1C[C@H](N)CN1C(=O)c1c[nH]c2ccccc12 | -8.34
CCN1CCc2[nH]cnc2C12CCN(Cc1ccc3nsnc3c1)CC2 | 3.72
Cc1nc(N2CCN(S(C)(=O)=O)CC2)cc(-n2cnc(C)c2C)n1 | -5.83
O=C(CCc1cc(O)no1)N1CCCC(OCc2cccnc2)C1 (stereo not drawn) | -12.7
COc1ccc(-n2ncc(C(C)NC3CCOCC3)c2C)cc1 (stereo not drawn) | 2.77
Cc1cc(C(=O)N2CCC(c3nccn3Cc3ccncc3)CC2)no1 | -15.7
O=C(Cn1cccnc1=O)NC(Cc1cccs1)c1ccccn1 (stereo not drawn) | -2.03
O=c1oc(-c2ccc(F)cc2)nn1CN1CCCCC1 | -4.35
CCc1nnc2n1CCN(C(=O)c1cc3ccc(C)cc3[nH]1)C2 | -4.87
COc1cccc(S(=O)(=O)NC(=O)CCC2CCCC2)c1 | 0.428
Cc1[nH]nc2ncc(C(=O)N3CCN(CCC(C)C)CC3)cc12 | 0.977
Cc1occc1C(=O)N1CCCN(Cc2nccn2C)CC1 | -1.56
Cc1cc(C)n(CC2CN(c3ccc(C#N)cn3)CCO2)n1 (stereo not drawn) | -1.56
Cc1cccc(-c2nc(CNC3CCc4ncnn4C3)no2)c1 (stereo not drawn) | -2.09
CCc1nnc2n1CCN(Cc1cc(Cl)c3c(c1)OCCCO3)C2 | -5.83
Cc1ccc(NC2CCN(C(=O)CCc3ccncc3)CC2)nn1 | -9.43

SMILES | cytotoxicity at 10 µM [%]
CCC(=O)NCC(=O)NCC1CCN(c2cc(Cl)ccc2C)C1 (stereo not drawn) | -13.2
CCc1nc(CN(C)C2CCN(CC(=O)N(C)C)C2)no1 (stereo not drawn) | -16.7
COC(=O)C(c1ccccc1)N(C)C(=O)c1ccnc(C)n1 (stereo not drawn) | 1.4
CC(C)(C)c1n[nH]c(C2CN(C(=O)Cn3ccccc3=O)CCO2)n1 (stereo not drawn) | -1.22
CC(O)CN1CCC(CNCc2cccc(Cl)c2)CC1 (stereo not drawn) | -23.8
Cc1ccoc1C(=O)N1CCCC(CNS(C)(=O)=O)C1 (stereo not drawn) | -23.4
Cc1nnc(NC(=O)NCc2cc(F)cc(F)c2)s1 | -6.07
Cc1cnc2c(S(=O)(=O)NCC3CCN(C4CC4)C3)cccc2c1 (stereo not drawn) | -6.36
CS(=O)(=O)NC1CCN(C(=O)NCCc2ccccc2F)CC1 | -3.83
CCn1ccnc1CN1CCCN(C(=O)c2cc(Cl)c[nH]2)CC1 | -9.6
CCc1nc(CNCC2CCCN2c2cc(NC)ncn2)cs1 (stereo not drawn) | -9.11
CCNC(=O)Nc1ccc2c(ccn2CC(=O)N(CC)CC)c1 | -0.421
CCn1ccnc1CN1CCC(N(C)Cc2ncc(C)o2)C1 (stereo not drawn) | -7.48
CN(C)CC1CN(Cc2nnc(-c3ccccc3Cl)o2)CCO1 (stereo not drawn) | 1.56
CCOCCN1CCn2c(C)nnc2C1 | 3.34
c1csc(-c2nc(CN3CCOC(Cn4cncn4)C3)co2)c1 (stereo not drawn) | -11.8
CCc1n[nH]c(C2CN(CCc3ccncc3)CCO2)n1 (stereo not drawn) | 2.17
Cc1cc(C)n(C2CCCN(C(=O)c3ccc(NC4CC4)nc3)C2)n1 (stereo not drawn) | 5.25
Cc1ccc(CN2CCc3onc(C(=O)N4CCCC4)c3C2)o1 | 6.28
COCC1COCCC12CCN(Cc1cccs1)CC2 (stereo not drawn) | 6.13
c1cncc(COC[C@@H]2CCC[C@@]23CNCCO3)c1 | -106

From ChEMBL document CHEMBL4513216, “Probing the Open Global Health Chemical Diversity Library for Multistage-Active Starting Points for Next-Generation Antimalarials” (ACS Infect Dis, 2020)
